Assay results from ChEMBL document CHEMBL1153939, “Novel antagonists of serotonin-4 receptors: synthesis and biological evaluation of pyrrolothienopyrazines” (Bioorg Med Chem, 2009).
Active and inactive are the calls of the source. The calls are words filed in the database; no cut-off is given here.

How the values were obtained:
[1] = target: 5-hydroxytryptamine receptor 4 (Mus musculus) (UniProt P97288); assay: Antagonist activity at mouse 5HT4a receptor expressed in african green monkey COS7 cells assessed as inhibition of 5HT-induced cAMP release relative to serotonin; format: functional, cell-based; set-up: scale not given: the % may be the effect or the level left; settings: COS-7
Method in brief: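 Antagonist mode on the same transfected COS-7 cells expressing mouse 5-HT4(a). Cells labelled with [3H]adenine, then incubated with 0.75 mM IBMX, 0.1 µM forskolin and test agents for 5 min at 37 °C; stopped with ice-cold 5% TCA. cAMP read as [3H]ATP→[3H]cAMP conversion after Dowex/alumina chromatography. Mean of four independent experiments.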

[2] = Toxicity in ip dosed NMRI mouse; format: organism-based; settings: in vivo
Method in brief: (§1)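 Male NMRI mice (20–24 g) given ip drug in saline (10 mL/kg), groups of 4. Behavioural and neurological changes scored against controls by a standardized observation technique at 30 min, 3 h and 24 h post-dose. Approximate LD50 derived from deaths counted at 24 h.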

Mus musculus [3] = assay: Acute toxicity in NMRI mouse assessed as induction of convulsions at 100 to 300 mg/kg, ip by CNS activity test; format: organism-based, Central nervous system; set-up: dose 100-300 mg/kg, route intraperitoneal; settings: in vivo; method in brief: as §1
Mus musculus [4] = assay: Toxicity in NMRI mouse assessed as spontaneous alteration performance ar 0.3 to 3 mg/kg, ip by Y-maze test; format: organism-based; set-up: dose 0.3-3 mg/kg, route intraperitoneal; settings: in vivo
Method in brief: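 Spontaneous alternation in male NMRI mice. Drug given ip in saline at 0.3, 1 and 3 mg/kg, 30 min before testing, with or without scopolamine 1 mg/kg. Four groups per dose: control, scopolamine, drug alone, drug+scopolamine. Alternation % = actual alternations/(total arm entries − 2) × 100. ANOVA plus Fisher PLSD.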

Mus musculus [5] = assay: Antinociceptive activity against acetic acid-induced writhing in NMRI mouse assessed as number of stretches at 0.1 mg/kg, ip by writhing test; format: functional; settings: route intraperitoneal
Method in brief: (§2)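 Groups of 8 male NMRI mice (20–24 g). Compound or reference given ip in saline (10 mL/kg) 15 min before ip 0.6% aqueous acetic acid (10 mL/kg). Stretches (back arching, pelvic rotation, hind-limb extension) counted over 10 min, beginning 10 min after acid. ANOVA + Fisher PLSD versus control.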

Mus musculus [6] = assay: Antinociceptive activity against acetic acid-induced writhing in NMRI mouse assessed as number of stretches at 1 mg/kg, ip by writhing test; format: functional; settings: route intraperitoneal; method in brief: as §2
[7] = target: T1, 5-hydroxytryptamine receptor 3A (Homo sapiens, UniProt P46098); assay: Antagonist activity at 5HT3 receptor in hybrid NG108-15 cells assessed as inhibition of 5HT-induced current by electrophysiology; format: functional, cell-based
T1 sequence (P46098 whole entry): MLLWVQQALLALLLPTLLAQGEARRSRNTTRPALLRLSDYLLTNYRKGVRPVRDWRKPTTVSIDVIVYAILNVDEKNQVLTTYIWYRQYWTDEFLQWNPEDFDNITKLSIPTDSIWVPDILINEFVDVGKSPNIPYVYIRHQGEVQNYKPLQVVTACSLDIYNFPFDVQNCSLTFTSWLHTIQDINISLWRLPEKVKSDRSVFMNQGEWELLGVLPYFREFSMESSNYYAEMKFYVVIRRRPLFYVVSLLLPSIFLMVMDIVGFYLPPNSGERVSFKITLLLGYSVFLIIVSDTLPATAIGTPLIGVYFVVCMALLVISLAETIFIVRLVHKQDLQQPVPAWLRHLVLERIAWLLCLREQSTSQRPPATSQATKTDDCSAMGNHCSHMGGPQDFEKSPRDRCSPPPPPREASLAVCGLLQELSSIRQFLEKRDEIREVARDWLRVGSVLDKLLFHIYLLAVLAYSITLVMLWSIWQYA
Method in brief: (§3)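 NG108-15 cells grown in DMEM-HG with 5% FBS and HAT, then differentiated on polylysine glass with 2% DMSO for 48 h followed by ≥24 h with 1 mM dibutyryl-cAMP. Whole-cell recording at −60 mV in HEPES saline, pH 7.3, with a CsCl/CsMeSO3 pipette solution. 5-HT 50 µM applied by gravity every 2.5 min.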

[8] = target: 5-hydroxytryptamine receptor 3A (Homo sapiens) (UniProt P46098); assay: Antagonist activity at 5HT3 receptor in hybrid NG108-15 cells assessed as inhibition of 5HT-induced current treated 1 min prior to agonist treatment by electrophysiology; format: functional, cell-based; method in brief: as §3
[9] = target: 5-hydroxytryptamine receptor 2A (Homo sapiens, UniProt P28223); assay: Displacement of [3H]ketanserin form human recombinant 5HT2A receptor
[10] = target: 5-hydroxytryptamine receptor 2B (Homo sapiens, UniProt P41595); assay: Displacement of [3H]mesulergine from human recombinant 5HT2B receptor
[11] = target: T1, 5-hydroxytryptamine receptor 3A; assay: Displacement of [3H]granisetron from human recombinant 5HT3 receptor
[12] = target: 5-hydroxytryptamine receptor 5A (Homo sapiens, UniProt P47898); assay: Displacement of [3H]LSD form human recombinant 5HT5A receptor
[13] = target: Alpha-1A adrenergic receptor (Homo sapiens, UniProt P35348); assay: Displacement of [3H]prazosin form human recombinant alpha1A adrenergic receptor
[14] = target: 5-hydroxytryptamine receptor 4 (Cavia porcellus) (UniProt O70528); assay: Displacement of [3H]GR-113808 from 5HT4 receptor in guinea pig striatum membrane at 1 uM; format: cell membranes
Method in brief: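 Guinea pig membranes (15 µg protein/mL) incubated 30 min at 37 °C with 0.6 nM [3H]GR113808 in 50 mM HEPES, pH 7.4, with fixed test concentrations. Nonspecific binding defined with 10 µM serotonin.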

5-hydroxytryptamine receptor 2B, sequence (P41595 whole entry): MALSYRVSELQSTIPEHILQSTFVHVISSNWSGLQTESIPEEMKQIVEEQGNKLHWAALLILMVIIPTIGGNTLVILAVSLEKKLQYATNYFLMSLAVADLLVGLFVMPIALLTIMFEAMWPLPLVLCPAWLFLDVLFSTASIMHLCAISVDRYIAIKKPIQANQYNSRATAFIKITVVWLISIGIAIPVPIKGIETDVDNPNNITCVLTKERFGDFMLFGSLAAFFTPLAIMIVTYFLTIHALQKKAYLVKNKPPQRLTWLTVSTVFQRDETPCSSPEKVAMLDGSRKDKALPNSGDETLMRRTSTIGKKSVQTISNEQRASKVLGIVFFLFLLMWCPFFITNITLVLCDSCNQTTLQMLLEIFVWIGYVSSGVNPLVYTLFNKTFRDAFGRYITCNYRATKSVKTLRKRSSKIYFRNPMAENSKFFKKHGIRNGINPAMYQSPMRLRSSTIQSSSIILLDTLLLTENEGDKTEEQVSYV
Alpha-1A adrenergic receptor, sequence (P35348 whole entry): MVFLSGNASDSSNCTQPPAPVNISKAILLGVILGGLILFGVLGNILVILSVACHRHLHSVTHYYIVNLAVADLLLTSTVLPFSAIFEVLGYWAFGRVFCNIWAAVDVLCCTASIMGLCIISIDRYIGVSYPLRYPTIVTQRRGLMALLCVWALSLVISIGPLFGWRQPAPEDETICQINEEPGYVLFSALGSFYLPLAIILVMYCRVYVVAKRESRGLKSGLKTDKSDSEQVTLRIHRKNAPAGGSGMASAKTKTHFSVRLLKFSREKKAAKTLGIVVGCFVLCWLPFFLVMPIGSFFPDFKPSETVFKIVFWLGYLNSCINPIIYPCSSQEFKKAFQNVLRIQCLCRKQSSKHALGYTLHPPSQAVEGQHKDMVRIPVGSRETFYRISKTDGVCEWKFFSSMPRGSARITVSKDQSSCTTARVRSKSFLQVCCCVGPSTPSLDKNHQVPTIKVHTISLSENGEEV
5-hydroxytryptamine receptor 5A, sequence (P47898 whole entry): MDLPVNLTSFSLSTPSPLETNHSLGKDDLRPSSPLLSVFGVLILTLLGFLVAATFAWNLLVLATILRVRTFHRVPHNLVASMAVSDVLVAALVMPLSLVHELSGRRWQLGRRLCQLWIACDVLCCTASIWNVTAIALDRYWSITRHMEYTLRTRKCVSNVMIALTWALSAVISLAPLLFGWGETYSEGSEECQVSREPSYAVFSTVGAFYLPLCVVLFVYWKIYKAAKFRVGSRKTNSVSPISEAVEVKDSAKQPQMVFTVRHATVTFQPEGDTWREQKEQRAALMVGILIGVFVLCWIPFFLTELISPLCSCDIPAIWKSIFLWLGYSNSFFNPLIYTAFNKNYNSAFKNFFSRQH
5-hydroxytryptamine receptor 4 (Mus musculus), sequence (P97288 whole entry): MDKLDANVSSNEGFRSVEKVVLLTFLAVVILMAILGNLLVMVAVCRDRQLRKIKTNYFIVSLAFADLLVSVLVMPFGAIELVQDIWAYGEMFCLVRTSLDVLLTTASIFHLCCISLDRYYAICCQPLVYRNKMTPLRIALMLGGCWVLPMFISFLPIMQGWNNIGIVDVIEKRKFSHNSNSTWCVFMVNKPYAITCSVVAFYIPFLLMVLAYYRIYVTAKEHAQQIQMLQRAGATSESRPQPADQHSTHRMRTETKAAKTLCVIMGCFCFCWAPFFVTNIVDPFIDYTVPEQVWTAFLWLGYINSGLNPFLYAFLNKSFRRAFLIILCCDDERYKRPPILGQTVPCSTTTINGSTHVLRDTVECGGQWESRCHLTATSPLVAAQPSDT
5-hydroxytryptamine receptor 2A, sequence (P28223 whole entry): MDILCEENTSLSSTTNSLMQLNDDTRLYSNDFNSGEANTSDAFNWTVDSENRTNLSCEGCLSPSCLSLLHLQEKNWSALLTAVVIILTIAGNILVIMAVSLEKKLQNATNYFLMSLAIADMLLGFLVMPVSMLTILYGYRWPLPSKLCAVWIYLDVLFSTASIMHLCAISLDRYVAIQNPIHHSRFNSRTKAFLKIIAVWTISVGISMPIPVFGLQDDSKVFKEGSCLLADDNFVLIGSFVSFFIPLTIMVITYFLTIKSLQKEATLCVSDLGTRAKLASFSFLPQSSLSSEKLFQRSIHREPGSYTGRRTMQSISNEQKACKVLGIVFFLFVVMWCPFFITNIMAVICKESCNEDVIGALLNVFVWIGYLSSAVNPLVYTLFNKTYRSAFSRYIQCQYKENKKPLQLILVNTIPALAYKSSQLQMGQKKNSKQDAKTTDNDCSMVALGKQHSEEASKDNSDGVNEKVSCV
5-hydroxytryptamine receptor 4 (Cavia porcellus), sequence (O70528 whole entry): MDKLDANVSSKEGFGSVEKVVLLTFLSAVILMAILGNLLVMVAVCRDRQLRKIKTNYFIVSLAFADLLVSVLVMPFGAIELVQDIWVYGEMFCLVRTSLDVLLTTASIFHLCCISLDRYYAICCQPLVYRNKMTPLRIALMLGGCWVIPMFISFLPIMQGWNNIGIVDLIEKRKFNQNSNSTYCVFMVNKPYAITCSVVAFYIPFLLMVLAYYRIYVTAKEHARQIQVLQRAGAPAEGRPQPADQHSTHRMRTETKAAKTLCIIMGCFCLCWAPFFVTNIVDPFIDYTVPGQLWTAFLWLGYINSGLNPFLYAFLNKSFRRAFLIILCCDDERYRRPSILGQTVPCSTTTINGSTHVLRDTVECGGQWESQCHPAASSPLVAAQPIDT

For CCCN1CCC(COc2nc3scc(C)c3n3cccc23)CC1, the Activity [1] was 80%, the LD50 [2] was 200 mg/kg and the Activity (Mus musculus [3]) was “Toxic”. For the same molecule, the Activity (Mus musculus [4]) was “Non-toxic”, the Activity (Mus musculus [5]) was 12.5 and the Activity (Mus musculus [6]) was 7.6. For the same molecule, the IC50 [7] was 0.385 µM, the Activity [8] was “inactive” and the IC50 [9] was > 10 µM. For the same molecule, the IC50 [10] was 0.282 µM, the IC50 [11] was 0.00692 µM and the IC50 [12] was > 10 µM. It also gave an IC50 [13] of 0.0741 µM and an inhibition [14] of 100%.
